Assay results taken from ChEMBL document CHEMBL2040727, “Substituted thiazoles VI. Synthesis and antitumor activity of new 2-acetamido- and 2 or 3-propanamido-thiazole analogs” (2012).

Experiments:
Format in all cases: functional
[1] = tested on: SF-539; assay: Growth inhibition of human SF539 cells at 10 uM after 48 hrs by coulter counter analysis; details: SF-539, 48 h, read-out: GI
Outline: (§1)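 Single-dose NCI 60-line panel screen of test compounds. Cells grown in RPMI 1640 with 10% FBS. Compounds dissolved in DMSO, then diluted in phosphate buffer saline (final DMSO below 1%). Wells run in duplicate at 6 × 10⁴ cells/ml. Controls held PBS and DMSO at matching dilutions. Incubation 48 h at 37 °C under humidified 5% CO2. Cells diluted tenfold in saline and counted by Coulter counter. Percent growth inhibition taken from mean-graph of treated-cell growth.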

[2] = tested on: NCI-H23; assay: Growth inhibition of human NCI-H23 cells at 10 uM after 48 hrs by coulter counter analysis; details: NCI-H23, 48 h, read-out: GI; outline: as §1
[3] = tested on: SF-268; assay: Growth inhibition of human SF268 cells at 10 uM after 48 hrs by coulter counter analysis; details: SF-268, 48 h, read-out: GI; outline: as §1
[4] = tested on: MDA-MB-468; assay: Growth inhibition of human MDA-MB-468 cells at 10 uM after 48 hrs by coulter counter analysis; details: MDA-MB-468, 48 h, read-out: GI; outline: as §1
[5] = tested on: HCC 2998; assay: Growth inhibition of human HCC2998 cells at 10 uM after 48 hrs by coulter counter analysis; details: HCC 2998, 48 h, read-out: GI; outline: as §1
[6] = tested on: Malme-3M; assay: Growth inhibition of human MALME-3M cells at 10 uM after 48 hrs by coulter counter analysis; details: read-out: GI; outline: as §1
[7] = tested on: IGROV-1; assay: Growth inhibition of human IGROV1 cells at 10 uM after 48 hrs by coulter counter analysis; details: IGROV-1, 48 h, read-out: GI; outline: as §1
[8] = tested on: K562; assay: Growth inhibition of human K562 cells at 10 uM after 48 hrs by coulter counter analysis; details: K562, 48 h, read-out: GI; outline: as §1
[9] = tested on: LOX IMVI; assay: Growth inhibition of human LOXIMVI cells at 10 uM after 48 hrs by coulter counter analysis; details: read-out: GI; outline: as §1
[10] = tested on: PC-3; assay: Growth inhibition of human PC3 cells at 10 uM after 48 hrs by coulter counter analysis; details: PC-3, 48 h, read-out: GI; outline: as §1
[11] = tested on: RXF 393; assay: Growth inhibition of human RXF393 cells at 10 uM after 48 hrs by coulter counter analysis; details: RXF 393, 48 h, read-out: GI; outline: as §1
[12] = tested on: SK-MEL-28; assay: Growth inhibition of human SK-MEL-28 cells at 10 uM after 48 hrs by coulter counter analysis; details: SK-MEL-28, 48 h, read-out: GI; outline: as §1
[13] = tested on: OVCAR-4; assay: Growth inhibition of human OVCAR4 cells at 10 uM after 48 hrs by coulter counter analysis; details: OVCAR-4, 48 h, read-out: GI; outline: as §1
[14] = tested on: CCRF-CEM; assay: Growth inhibition of human CCRF-CEM cells at 10 uM after 48 hrs by coulter counter analysis; details: read-out: GI; outline: as §1
[15] = tested on: OVCAR-5; assay: Growth inhibition of human OVCAR5 cells at 10 uM after 48 hrs by coulter counter analysis; details: OVCAR-5, 48 h, read-out: GI; outline: as §1
[16] = tested on: RPMI-8226; assay: Growth inhibition of human RPMI8226 cells at 10 uM after 48 hrs by coulter counter analysis; details: RPMI-8226, 48 h, read-out: GI; outline: as §1
[17] = tested on: HT-29; assay: Growth inhibition of human HT-29 cells at 10 uM after 48 hrs by coulter counter analysis; details: HT-29, 48 h, read-out: GI; outline: as §1
[18] = tested on: SK-MEL-5; assay: Growth inhibition of human SK-MEL-5 cells at 10 uM after 48 hrs by coulter counter analysis; details: SK-MEL-5, 48 h, read-out: GI; outline: as §1
[19] = tested on: UACC-62; assay: Growth inhibition of human UACC62 cells at 10 uM after 48 hrs by coulter counter analysis; details: UACC-62, 48 h, read-out: GI
Outline: (§2)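 Single-dose screen in the NCI 60 cell line panel. Cells grown in RPMI 1640 with 10% FBS. Compounds dissolved in DMSO and diluted in phosphate buffered saline, final DMSO under 1%. Duplicate wells seeded from culture at 6 × 10⁴ cells/ml. Incubated 48 h at 37 °C, humidified, 5% CO2. Cells diluted tenfold in saline and Coulter-counted. Percent growth inhibition computed against PBS/DMSO controls.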

[20] = tested on: SW-620; assay: Growth inhibition of human SW620 cells at 10 uM after 48 hrs by coulter counter analysis; details: SW-620, 48 h, read-out: GI; outline: as §2
[21] = tested on: BT-549; assay: Growth inhibition of human BT549 cells at 10 uM after 48 hrs by coulter counter analysis; details: BT-549, 48 h, read-out: GI; outline: as §1
[22] = tested on: HCT-15; assay: Growth inhibition of human HCT15 cells at 10 uM after 48 hrs by coulter counter analysis; details: HCT-15, 48 h, read-out: GI; outline: as §1
[23] = tested on: OVCAR-8; assay: Growth inhibition of human OVCAR8 cells at 10 uM after 48 hrs by coulter counter analysis; details: OVCAR-8, 48 h, read-out: GI; outline: as §1
[24] = Growth inhibition of human Hs 578T cells at 10 uM after 48 hrs by coulter counter analysis; details: read-out: GI; outline: as §1
[25] = tested on: MDA-MB-231; assay: Growth inhibition of human MDA-MB-231 cells at 10 uM after 48 hrs by coulter counter analysis; details: MDA-MB-231, 48 h, read-out: GI; outline: as §1
[26] = tested on: NCI-H226; assay: Growth inhibition of human NCI-H226 cells at 10 uM after 48 hrs by coulter counter analysis; details: NCI-H226, 48 h, read-out: GI; outline: as §1
[27] = tested on: UO-31; assay: Growth inhibition of human UO31 cells at 10 uM after 48 hrs by coulter counter analysis; details: UO-31, 48 h, read-out: GI; outline: as §2
[28] = tested on: A498; assay: Growth inhibition of human A498 cells at 10 uM after 48 hrs by coulter counter analysis; details: A498, 48 h, read-out: GI; outline: as §1
[29] = tested on: SN12C; assay: Growth inhibition of human SN12C cells at 10 uM after 48 hrs by coulter counter analysis; details: read-out: GI; outline: as §1
[30] = tested on: T47D; assay: Growth inhibition of human T47D cells at 10 uM after 48 hrs by coulter counter analysis; details: read-out: GI; outline: as §2
[31] = tested on: 786-0; assay: Growth inhibition of human 786-0 cells at 10 uM after 48 hrs by coulter counter analysis; details: 786-0, 48 h, read-out: GI; outline: as §1
[32] = tested on: HOP-62; assay: Growth inhibition of human HOP62 cells at 10 uM after 48 hrs by coulter counter analysis; details: HOP-62, 48 h, read-out: GI; outline: as §1
[33] = tested on: CAKI-1; assay: Growth inhibition of human Caki1 cells at 10 uM after 48 hrs by coulter counter analysis; details: CAKI-1, 48 h, read-out: GI; outline: as §1
[34] = tested on: MDA-MB-435; assay: Growth inhibition of human MDA-MB-435 cells at 10 uM after 48 hrs by coulter counter analysis; details: MDA-MB-435, 48 h, read-out: GI; outline: as §1
[35] = tested on: NCI-H322M; assay: Growth inhibition of human NCI-H322M cells at 10 uM after 48 hrs by coulter counter analysis; details: read-out: GI; outline: as §1

## CN1CCN(CCC(=O)Nc2nc(-c3ccccc3)cs2)CC1
[1]
  inhibition of growth at 10 µM: < 10%
[2]
  inhibition of growth at 10 µM: < 10%
[3]
  inhibition of growth at 10 µM: < 10%
[4]
  inhibition of growth at 10 µM: < 10%
[5]
  inhibition of growth at 10 µM: < 10%
[6]
  inhibition of growth at 10 µM: 12.7%
[7]
  inhibition of growth at 10 µM: 10.6%
[8]
  inhibition of growth at 10 µM: < 10%
[9]
  inhibition of growth at 10 µM: 11.1%
[10]
  inhibition of growth at 10 µM: 10.9%
[11]
  inhibition of growth at 10 µM: 11.1%
[12]
  inhibition of growth at 10 µM: < 10%
[13]
  inhibition of growth at 10 µM: < 10%
[14]
  inhibition of growth at 10 µM: 14.4%
[15]
  inhibition of growth at 10 µM: < 10%
[16]
  inhibition of growth at 10 µM: 11.7%
[17]
  inhibition of growth at 10 µM: < 10%
[18]
  inhibition of growth at 10 µM: < 10%
[19]
  inhibition of growth at 10 µM: 11.1%
[20]
  inhibition of growth at 10 µM: < 10%
[21]
  inhibition of growth at 10 µM: 16.5%
[22]
  inhibition of growth at 10 µM: < 10%
[23]
  inhibition of growth at 10 µM: < 10%
[24]
  inhibition of growth at 10 µM: 10.5%
[25]
  inhibition of growth at 10 µM: 11.6%
[26]
  inhibition of growth at 10 µM: 17.4%
[27]
  inhibition of growth at 10 µM: 54%
[28]
  inhibition of growth at 10 µM: < 10%
[29]
  inhibition of growth at 10 µM: 17.2%
[30]
  inhibition of growth at 10 µM: < 10%
[31]
  inhibition of growth at 10 µM: < 10%
[32]
  inhibition of growth at 10 µM: 14.5%
[33]
  inhibition of growth at 10 µM: 15.9%
[34]
  inhibition of growth at 10 µM: < 10%
[35]
  inhibition of growth at 10 µM: < 10%

## O=C(CN1CCN(c2ccccc2)CC1)Nc1nc(-c2ccccc2)cs1
[1]
  inhibition of growth at 10 µM: < 10%
[2]
  inhibition of growth at 10 µM: 18.6%
[3]
  inhibition of growth at 10 µM: < 10%
[4]
  inhibition of growth at 10 µM: 30.4%
[5]
  inhibition of growth at 10 µM: < 10%
[6]
  inhibition of growth at 10 µM: 23.4%
[7]
  inhibition of growth at 10 µM: 26.5%
[8]
  inhibition of growth at 10 µM: 20%
[9]
  inhibition of growth at 10 µM: 11.5%
[10]
  inhibition of growth at 10 µM: 26.3%
[11]
  inhibition of growth at 10 µM: < 10%
[12]
  inhibition of growth at 10 µM: < 10%
[13]
  inhibition of growth at 10 µM: < 10%
[14]
  inhibition of growth at 10 µM: 22.7%
[15]
  inhibition of growth at 10 µM: < 10%
[16]
  inhibition of growth at 10 µM: 25%
[17]
  inhibition of growth at 10 µM: 23.8%
[18]
  inhibition of growth at 10 µM: 31.9%
[19]
  inhibition of growth at 10 µM: 36.6%
[20]
  inhibition of growth at 10 µM: < 10%
[21]
  inhibition of growth at 10 µM: 11.3%
[22]
  inhibition of growth at 10 µM: 54.6%
[23]
  inhibition of growth at 10 µM: < 10%
[24]
  inhibition of growth at 10 µM: < 10%
[25]
  inhibition of growth at 10 µM: 29.2%
[26]
  inhibition of growth at 10 µM: 19.1%
[27]
  inhibition of growth at 10 µM: 51.4%
[28]
  inhibition of growth at 10 µM: 44.1%
[29]
  inhibition of growth at 10 µM: 17.3%
[30]
  inhibition of growth at 10 µM: 29.7%
[31]
  inhibition of growth at 10 µM: < 10%
[32]
  inhibition of growth at 10 µM: < 10%
[33]
  inhibition of growth at 10 µM: 36.6%
[34]
  inhibition of growth at 10 µM: < 10%
[35]
  inhibition of growth at 10 µM: 11.3%

## O=C(CCN1CCN(c2ccccc2)CC1)Nc1nc(-c2ccccc2)cs1
[1]
  inhibition of growth at 10 µM: 15.4%
[2]
  inhibition of growth at 10 µM: 31.4%
[3]
  inhibition of growth at 10 µM: 22.3%
[4]
  inhibition of growth at 10 µM: 33.4%
[5]
  inhibition of growth at 10 µM: < 10%
[6]
  inhibition of growth at 10 µM: < 10%
[7]
  inhibition of growth at 10 µM: 33.5%
[8]
  inhibition of growth at 10 µM: 32.6%
[9]
  inhibition of growth at 10 µM: 25.7%
[10]
  inhibition of growth at 10 µM: 28.3%
[11]
  inhibition of growth at 10 µM: 11.8%
[12]
  inhibition of growth at 10 µM: < 10%
[13]
  inhibition of growth at 10 µM: 36.2%
[14]
  inhibition of growth at 10 µM: 31.4%
[15]
  inhibition of growth at 10 µM: 18.8%
[16]
  inhibition of growth at 10 µM: 16.8%
[17]
  inhibition of growth at 10 µM: < 10%
[18]
  inhibition of growth at 10 µM: 52.5%
[19]
  inhibition of growth at 10 µM: 33.2%
[20]
  inhibition of growth at 10 µM: 10.9%
[21]
  inhibition of growth at 10 µM: 26.1%
[22]
  inhibition of growth at 10 µM: 20.6%
[23]
  inhibition of growth at 10 µM: 23.6%
[24]
  inhibition of growth at 10 µM: 14%
[25]
  inhibition of growth at 10 µM: < 10%
[26]
  inhibition of growth at 10 µM: 26.6%
[27]
  inhibition of growth at 10 µM: 68.9%
[28]
  inhibition of growth at 10 µM: 67.5%
[29]
  inhibition of growth at 10 µM: 33.5%
[30]
  inhibition of growth at 10 µM: 20.4%
[31]
  inhibition of growth at 10 µM: 18.1%
[32]
  inhibition of growth at 10 µM: 24.8%
[33]
  inhibition of growth at 10 µM: 37.7%
[34]
  inhibition of growth at 10 µM: 13.4%
[35]
  inhibition of growth at 10 µM: 13%
